Test results published in ChEMBL document CHEMBL2331443, “Synthesis and biological evaluation of a new class of 4-aminoquinoline-rhodanine hybrid as potent anti-infective agents” (Eur J Med Chem, 2013).
≈ marks a conversion by molar mass, not a printed value.

How the values were obtained:
[1] = Cytotoxicity against mouse bone marrow derived macrophage assessed as growth inhibition after 48 hrs by MTS assay; type: cell-based
Procedure, shortened: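 Macrophages washed, plated at 10^5 cells per well in supplemented DMEM, 37 °C, 5% CO2, medium changed every 3rd day, used after 5 days. Compounds added in antibiotic-free, FBS-supplemented DMEM for 48 h at 37 °C, 5% CO2. MTS added for 2 h, absorbance 490 nm; DMSO wells taken as 100% survival.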

Vero = experiment: Cytotoxicity against african green monkey Vero cells assessed as growth inhibition after 24 hrs by MTS assay; type: cell-based; settings: Chlorocebus sabaeus
Procedure, shortened: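 Vero cells plated at 20,000 per well in MEM with antibiotics + 10% FBS, allowed to adhere overnight at 37 °C, 5% CO2. Compound dilutions added in MEM + 10% FBS; known toxic compound positive control, DMSO negative control. After 24 h, MTS added, 2 h at 37 °C, absorbance 490 nm; DMSO wells taken as 100% survival.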

[2] = system: Mycobacterium tuberculosis; experiment: Antitubercular activity Mycobacterium tuberculosis H37Rv assessed as growth inhibition after 4 weeks; type: functional; settings: 672 h
Procedure, shortened: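 M. tuberculosis H37Rv from Lowenstein-Jensen culture, harvested in N-saline with 0.05% Tween-80 and made single-cell with glass beads. Working inoculum 2 × 10⁷ cfu/mL spread on drug-containing slanted solid medium. Incubated 37 °C for 4 weeks, watching for colonies. Drug-free tubes as control, isoniazid as reference. MIC taken as the lowest concentration giving complete growth inhibition at this inoculum.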

Plasmodium yoelii = experiment: Antimalarial activity against Plasmodium yoelii infected in erythrocytes assessed as inhibition of beta-hematin formation after 16 hrs by BHIA assay; type: functional, cell-free
Procedure, shortened: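 Plasma from infected animal blood at 50% parasitemia (cardiac puncture into 2.0% citrate, spun 5000 rpm, 10 min, 4 °C). Reaction in 1.0 mL: 100 mM sodium acetate pH 5.1, hemin as substrate, plasma, 1–20 µg compound; controls without compound. Triplicate, 37 °C, 16 h, rotary shaker. Pellet washed, dissolved in 2 N NaOH, absorbance 400 nm; IC50 by nonlinear regression of dose-response.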

Plasmodium falciparum [3] = experiment: Antimalarial activity against Plasmodium falciparum K1 assessed as parasite growth inhibition after 72 hrs by MSF assay; type: functional, organism-based; settings: K1, 72 h
Procedure, shortened: (§1)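 P. falciparum cultures in RPMI-1640-FBS; DMSO stock 5 mg/ml diluted in medium, duplicate wells; 1.0% parasitized cell suspension at 0.8% parasitemia. Incubated 37 °C, 5% CO2 air mixture, 72 h. Lysis buffer with 2× SYBR Green I added, 1 h at 37 °C. Fluorescence read at 485 ± 20 nm excitation / 530 ± 20 nm emission; IC50 by logit regression.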

Plasmodium falciparum [4] = experiment: Antimalarial activity against Plasmodium falciparum 3D7 assessed as parasite growth inhibition after 72 hrs by MSF assay; type: functional, organism-based; settings: 3D7, 72 h; procedure, shortened: as §1
[5] = Selectivity index, ratio of CC50 for african green monkey Vero cells to IC50 for Plasmodium falciparum K1; type: functional

Structure (SMILES)	IC50 [1]	IC50 (Vero)	MIC [2]	IC50 (Plasmodium yoelii)	IC50 (Plasmodium falciparum [3])	IC50 (Plasmodium falciparum [4])	Ratio CC50/IC50 [5]
NNC(=O)c1ccncc1 [ISONIAZID]	> 100000 nM	> 100000 nM	0.217 µM (≈ 0.0298 µg/mL)	–	–	–	–
COc1cc(/C=C2\SC(=S)N(CCNc3ccnc4cc(Cl)ccc34)C2=O)cc(OC)c1OC	–	–	–	7.31 µg/mL (≈ 14.2 µM)	59.3 nM	34.8 nM	88.79
O=C1/C(=C/c2ccc(Cl)cc2)SC(=S)N1CCCNc1ccnc2cc(Cl)ccc12	–	–	–	3.26 µg/mL (≈ 6.87 µM)	94.2 nM	76.5 nM	442.83
CN(C)c1ccc(/C=C2\SC(=S)N(CCCNc3ccnc4cc(Cl)ccc34)C2=O)cc1	–	–	–	6.35 µg/mL (≈ 13.1 µM)	66.2 nM	49.3 nM	4195.05
O=C1/C(=C/c2ccccc2)SC(=S)N1CCCCNc1ccnc2cc(Cl)ccc12	–	–	–	4.03 µg/mL (≈ 8.88 µM)	153 nM	43.5 nM	113.53
CCc1ccc(/C=C2\SC(=S)N(CCCCNc3ccnc4cc(Cl)ccc34)C2=O)cc1	–	–	–	6.21 µg/mL (≈ 12.9 µM)	144 nM	54.5 nM	102.86
O=C1CSC(=S)N1CCCCNc1ccnc2cc(Cl)ccc12	–	–	12.5 µM (≈ 4.57 µg/mL)	6.21 µg/mL (≈ 17 µM)	58.2 nM	242 nM	75.44
O=C1/C(=C/c2ccccn2)SC(=S)N1CCNc1ccnc2cc(Cl)ccc12	–	–	–	16.5 µg/mL (≈ 38.6 µM)	> 1100 nM	> 1170 nM	–
CN(C)c1ccc(/C=C2\SC(=S)N(CCCCNc3ccnc4cc(Cl)ccc34)C2=O)cc1	–	–	–	4.23 µg/mL (≈ 8.51 µM)	54.6 nM	31 nM	422.41
CCc1ccc(/C=C2\SC(=S)N(CCNc3ccnc4cc(Cl)ccc34)C2=O)cc1	–	–	–	6.73 µg/mL (≈ 14.8 µM)	95.7 nM	42.7 nM	17.51
O=C1/C(=C/c2ccccc2[N+](=O)[O-])SC(=S)N1CCCNc1ccnc2cc(Cl)ccc12	70700 nM	> 100000 nM	6.25 µM (≈ 3.03 µg/mL)	3.3 µg/mL (≈ 6.8 µM)	83.8 nM	38.2 nM	639.19
O=C1/C(=C/c2ccccc2)SC(=S)N1CCNc1ccnc2cc(Cl)ccc12	–	–	–	8.21 µg/mL (≈ 19.3 µM)	104 nM	58.7 nM	29.16
O=C1/C(=C/c2ccc([N+](=O)[O-])cc2)SC(=S)N1CCCNc1ccnc2cc(Cl)ccc12	–	–	–	3.23 µg/mL (≈ 6.66 µM)	45.5 nM	23.5 nM	180.38
O=C1/C(=C/c2ccc([N+](=O)[O-])cc2)SC(=S)N1CCNc1ccnc2cc(Cl)ccc12	–	–	–	12.8 µg/mL (≈ 27.1 µM)	840 nM	870 nM	56.19
O=C1CSC(=S)N1CCCNc1ccnc2cc(Cl)ccc12	–	–	–	8.16 µg/mL (≈ 23.2 µM)	45.1 nM	200 nM	88.3
O=C1/C(=C/c2ccco2)SC(=S)N1CCCCNc1ccnc2cc(Cl)ccc12	70700 nM	> 100000 nM	6.25 µM (≈ 2.77 µg/mL)	2.78 µg/mL (≈ 6.26 µM)	151 nM	35 nM	92.72
COc1cc(/C=C2\SC(=S)N(CCCNc3ccnc4cc(Cl)ccc34)C2=O)cc(OC)c1OC	–	–	–	3.33 µg/mL (≈ 6.28 µM)	42.2 nM	56 nM	193.92
O=C1/C(=C/c2ccc([N+](=O)[O-])cc2)SC(=S)N1CCCCNc1ccnc2cc(Cl)ccc12	–	–	–	17.3 µg/mL (≈ 34.7 µM)	88.8 nM	40 nM	3720.88
CCN(CC)CCCC(C)Nc1ccnc2cc(Cl)ccc12 (stereo not drawn) [CHLOROQUINE]	–	–	–	4.3 µg/mL (≈ 13.4 µM)	–	–	–
O=C1/C(=C/c2cccc([N+](=O)[O-])c2)SC(=S)N1CCCNc1ccnc2cc(Cl)ccc12	–	–	–	3.93 µg/mL (≈ 8.1 µM)	50.4 nM	96 nM	106.4
COc1ccc(/C=C2\SC(=S)N(CCCNc3ccnc4cc(Cl)ccc34)C2=O)c2ccccc12	–	–	–	2.65 µg/mL (≈ 5.1 µM)	59.3 nM	90.7 nM	64.55
O=C1/C(=C/c2ccncc2)SC(=S)N1CCCCNc1ccnc2cc(Cl)ccc12	–	–	–	6.3 µg/mL (≈ 13.8 µM)	308 nM	93.5 nM	60.39
O=C1CSC(=S)N1CCNc1ccnc2cc(Cl)ccc12	–	–	–	4.9 µg/mL (≈ 14.5 µM)	80.1 nM	181 nM	112.54
COc1ccc(/C=C2\SC(=S)N(CCCCNc3ccnc4cc(Cl)ccc34)C2=O)c2ccccc12	> 100000 nM	> 100000 nM	6.25 µM (≈ 3.34 µg/mL)	4.05 µg/mL (≈ 7.58 µM)	284 nM	280 nM	356.27
O=C1/C(=C/c2ccc(F)cc2)SC(=S)N1CCCNc1ccnc2cc(Cl)ccc12	–	–	–	4.3 µg/mL (≈ 9.39 µM)	13.2 nM	93.9 nM	2083.58
COc1cc(/C=C2\SC(=S)N(CCCCNc3ccnc4cc(Cl)ccc34)C2=O)cc(OC)c1OC	–	–	12.5 µM (≈ 6.8 µg/mL)	3.93 µg/mL (≈ 7.22 µM)	70.1 nM	43.1 nM	110.08
CO[C@H]1/C=C/O[C@@]2(C)Oc3c(C)c(O)c4c(O)c(c(/C=N/N5CCN(C)CC5)c(O)c4c3C2=O)NC(=O)/C(C)=C\C=C\[C@H](C)[C@H](O)[C@@H](C)[C@@H](O)[C@@H](C)[C@H](OC(C)=O)[C@@H]1C [RIFAMPIN]	> 100000 nM	> 100000 nM	0.243 µM (≈ 0.2 µg/mL)	–	–	–	–
